Assay results reported in ChEMBL document CHEMBL1143973, “Imine derivatives as new potent and selective CB2 cannabinoid receptor agonists with an analgesic action” (Bioorg Med Chem, 2008).
≈ marks a conversion by molar mass, not a printed value. Calls of active or inactive are those of the source.

Tests used:
[1] = target: T1, Cannabinoid receptor 2 (Homo sapiens, UniProt P34972); test: Displacement of [3H]CP-55940 from human recombinant CB2 receptor expressed in CHO cells; format: cell-based
[2] = target: T2, Cannabinoid receptor 1 (Homo sapiens, UniProt P21554); test: Displacement of [3H]CP-55940 from human recombinant CB1 receptor expressed in CHO cells; format: cell-based
T2 sequence (P21554 whole entry): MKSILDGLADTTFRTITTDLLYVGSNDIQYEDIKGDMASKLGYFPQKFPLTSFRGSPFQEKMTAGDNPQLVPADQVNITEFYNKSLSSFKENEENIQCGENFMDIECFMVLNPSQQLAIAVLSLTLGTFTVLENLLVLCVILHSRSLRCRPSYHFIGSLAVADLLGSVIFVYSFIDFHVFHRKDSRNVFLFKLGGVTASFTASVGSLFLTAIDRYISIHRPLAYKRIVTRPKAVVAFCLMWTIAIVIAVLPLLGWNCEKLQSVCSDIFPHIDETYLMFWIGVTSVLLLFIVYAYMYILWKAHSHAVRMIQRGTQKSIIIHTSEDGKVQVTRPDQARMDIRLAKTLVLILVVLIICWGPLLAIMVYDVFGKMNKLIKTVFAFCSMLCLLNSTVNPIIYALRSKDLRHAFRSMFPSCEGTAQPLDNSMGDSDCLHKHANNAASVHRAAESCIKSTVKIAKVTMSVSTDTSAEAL

[3] = target: T1, Cannabinoid receptor 2; test: Agonist activity at human recombinant CB2 receptor expressed in CHO cells by [35S]GTP-gamma-S binding assay; format: functional, cell-based
Method in brief: (§1)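 Membranes from CHO cells expressing human CB2 (5 µg/well) in Hepes buffer pH 7.4 with 100 mM NaCl, 3 mM MgCl2, 0.2% BSA, 3 µM GDP and 30 µg/mL saponin. Preincubated with compound for 30 min at 30 °C, then 0.1 nM [35S]GTPγS added for a further 30 min at 30 °C. Filtered and counted. Nonspecific binding defined with 10 µM GTPγS.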

[4] = target: T1, Cannabinoid receptor 2; test: Agonist activity at human recombinant CB2 receptor expressed in CHO cells by [35S]GTP-gamma-S binding assay relative to CP-55940; format: functional, cell-based
Method in brief: as §1, with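 “GTPγS. Emax expressed relative to the maximal response to CP 55,940.” for “GTPγS.”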

[5] = target: T1, Cannabinoid receptor 2; test: Binding affinity to CB2 receptor
[6] = target: T2, Cannabinoid receptor 1; test: Agonist activity at CB1 receptor; format: functional
[7] = target: T1, Cannabinoid receptor 2; test: Agonist activity at CB2 receptor; format: functional
Method in brief: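 [³⁵S]GTPγS binding on membranes of CHO cells expressing human CB2. Buffer 20 mM Hepes, 100 mM NaCl, 3 mM MgCl2, 0.2% BSA, 3 µM GDP, 30 µg/mL saponin, pH 7.4. Membranes (5 µg/well) preincubated with compounds 30 min at 30 °C, then 0.1 nM [³⁵S]GTPγS added for 30 min at 30 °C. Filtration and scintillation counting; nonspecific binding with 10 µM GTPγS. EC50 derived; Emax relative to CP 55,940 maximum.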

[8] = target: T2, Cannabinoid receptor 1; test: Binding affinity to CB1 receptor
[9] = target: T3, Cannabinoid receptor 2 (Rattus norvegicus, UniProt Q9QZN9); test: Displacement of [3H]CP-55940 from […] receptor in Sprague-Dawley rat spleen membrane; format: cell membranes
T3 sequence (Q9QZN9 whole entry): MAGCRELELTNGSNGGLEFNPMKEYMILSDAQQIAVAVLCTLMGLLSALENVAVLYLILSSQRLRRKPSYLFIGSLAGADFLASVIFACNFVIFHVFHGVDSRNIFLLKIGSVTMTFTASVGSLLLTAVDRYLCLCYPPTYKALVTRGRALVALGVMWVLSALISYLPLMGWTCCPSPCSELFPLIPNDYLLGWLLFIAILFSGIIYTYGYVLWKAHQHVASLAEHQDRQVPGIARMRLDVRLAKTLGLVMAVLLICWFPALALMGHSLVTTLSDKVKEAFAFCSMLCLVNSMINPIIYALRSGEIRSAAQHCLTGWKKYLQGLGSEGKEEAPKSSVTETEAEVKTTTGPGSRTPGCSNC
Method in brief: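 Rat spleen membranes (100 µg/well) from male Sprague–Dawley rats in Tris-HCl buffer pH 7.4 with 5 mM EDTA, 5 mM MgCl2 and 0.2% BSA. Incubated with varying compound concentrations and 0.57 nM [3H]CP 55,940 at 25 °C for 120 min. Filtered and counted. Nonspecific binding defined with 2 µM CP 55,940.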

[10] = Tmax in Sprague-Dawley rat at 10 mg/kg, po; format: ADME, organism-based; design: dose 10 mg/kg, route oral; details: in vivo
Method in brief: (§2)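 Male Sprague–Dawley rats, 7–8 weeks old, dosed orally at 10 mg/kg. Blood taken from the tail vein and plasma stored at -80 °C. Plasma protein-precipitated with acetonitrile/methanol (9:1) containing internal standard, then quantified by LC-MS/MS (ESI, positive MRM). LLOQ 1 ng/mL. Mean ± SD of three animals.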

[11] = Plasma concentration in Sprague-Dawley rat at 10 mg/kg, po after 1.67 hrs; format: ADME, organism-based; design: dose 10 mg/kg, route oral; method in brief: as §2
[12] = Half life in Sprague-Dawley rat at 10 mg/kg, po; format: ADME, organism-based; design: dose 10 mg/kg, route oral; details: in vivo; method in brief: as §2
[13] = AUC (0 to 8 hrs) in Sprague-Dawley rat at 10 mg/kg, po; format: ADME, organism-based; design: time < 8 hr, dose 10 mg/kg, route oral; details: plasma
[14] = species: Homo sapiens; test: Selectivity for human CB2 receptor over human CB1 receptor
[15] = Solubility in water at 25 degC; format: physicochemical
Method in brief: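 Excess compound shaken in water at room temperature for 24 h, then centrifuged for 10 min at 25 °C. Supernatant diluted in 50% aqueous acetonitrile and quantified by reversed-phase HPLC with UV detection at 230 nm.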

[16] = Metabolic stability in human liver microsomes after 15 mins; format: ADME, Microsome; details: read-out: Stability
Method in brief: (§3)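 Compound at 5 µM final incubated for 15 min at 37 °C with human or rat liver microsomes (1.0 mg protein/mL) in phosphate buffer with KCl, pH 7.4, plus an NADPH-generating system. Stopped with DMSO, centrifuged, and the remaining compound measured by LC-MS/MS. Run in triplicate.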

[17] = Metabolic stability in Sprague-Dawley rat liver microsomes after 15 mins; format: ADME, Microsome; details: read-out: Stability; method in brief: as §3
[18] = system: Rattus norvegicus; test: Reversal of mechanical hyperalgesia in Wistar rat at 10 mg/kg, po after 1 hr by Randall-Selitto test; format: functional, organism-based; design: dose 10 mg/kg
Method in brief: (§4)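 Male Wistar rats (200–220 g) given 0.1 mL of 20% yeast suspension into the right hind paw plantar surface. Control paw-withdrawal threshold read by algesiometer 2 h after yeast, then compound given orally in 5% gum arabic vehicle. Threshold re-read at 1 and 3 h. Result expressed as %MPE. Seven rats per group; Dunnett's test versus vehicle.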

[19] = system: Rattus norvegicus; test: Reversal of mechanical hyperalgesia in Wistar rat at 30mg/kg, po after 1 hr by Randall-Selitto test; format: functional, organism-based; method in brief: as §4

T1 sequence (P34972 whole entry): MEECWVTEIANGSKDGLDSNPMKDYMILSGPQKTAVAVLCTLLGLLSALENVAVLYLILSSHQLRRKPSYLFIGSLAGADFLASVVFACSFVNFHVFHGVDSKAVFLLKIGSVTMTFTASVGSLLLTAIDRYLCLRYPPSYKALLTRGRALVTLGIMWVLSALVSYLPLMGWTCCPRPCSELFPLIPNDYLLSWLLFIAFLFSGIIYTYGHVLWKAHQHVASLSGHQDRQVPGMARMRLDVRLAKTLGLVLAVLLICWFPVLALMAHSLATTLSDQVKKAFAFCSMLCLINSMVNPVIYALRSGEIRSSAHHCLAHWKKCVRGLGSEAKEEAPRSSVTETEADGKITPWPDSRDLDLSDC

Row | SMILES | IC50 [1] [nM] | IC50 [2] [nM] | EC50 [3] [nM] | Emax [4] [%] | further results
1 | CCOCCn1/c(=N/C(=O)c2cccc(C(F)(F)F)c2F)cc(C(C)(C)C)n1C | 3.7 | 870 | 1.1 | 82 | 
2 | Cn1c(C(C)(C)C)c/c(=N\C(=O)c2cccc(C(F)(F)F)c2)n1CC1CC1 | 51 |  |  |  | 
3 | CC1(C)C(C(=O)c2cn(CCN3CCOCC3)c3ccccc23)C1(C)C |  |  |  |  | IC50 [5]: 0.77 nM
4 | Cc1c(C(C)C)o/c(=N\C(=O)c2cccc(C(F)(F)F)c2)n1CC1CC1 | 24 |  |  |  | 
5 | Cn1c(C(C)(C)C)c/c(=N\C(=O)c2cc(C(F)(F)F)ccc2F)n1CC1CC1 | 23 | 3700 | 8.8 | 90 | 
6 | O=C(NCC1CCOCC1)c1cnc(Nc2ccc(Cl)cc2Cl)nc1C(F)(F)F [GW842166X] |  |  |  |  | EC50 [6]: > 30 µM; EC50 [7]: 50 nM
7 | Cc1ccc(C(F)(F)F)cc1C(=O)/N=c1\cc(C(C)(C)C)n(C)n1CC1CC1 | 88 |  |  |  | 
8 | Cc1c(C(=O)/N=c2\cc(C(C)(C)C)n(C)n2CC2CC2)cccc1C(F)(F)F | 11 | 1300 | 4.4 | 73 | 
9 | Cn1c(C(C)(C)C)c/c(=N\C(=O)c2cccc(C(F)(F)F)c2Cl)n1CC1CC1 | 3.7 | 2200 | 1.5 | 82 | 
10 | CC(C)OCCn1/c(=N/C(=O)c2cccc(C(F)(F)F)c2F)cc(C(C)(C)C)n1C | 2.6 | 760 | 0.85 | 76 | 
11 | CN1CCCCC1Cn1cc(C(=O)c2cc([N+](=O)[O-])ccc2I)c2ccccc21 (stereo not given) |  |  |  |  | IC50 [8]: 280 nM; IC50 [5]: 3.4 nM
12 | CC(C)(C)c1c/c(=N\C(=O)c2cccc(C(F)(F)F)c2)n(CC2CC2)o1 | 46 |  |  |  | 
13 | Cn1c(C(C)(C)C)c/c(=N\C(=O)c2cccc(C(F)(F)F)c2F)n1CC1CCC1 | 1.7 | 940 | 0.32 | 96 | 
14 | CC(C)(C)c1nn(CC2CC2)/c(=N/C(=O)c2cccc(C(F)(F)F)c2)s1 | 300 |  |  |  | 
15 | Cn1c(C(C)(C)C)c/c(=N\C(=O)c2cccc(C(F)(F)F)c2F)n1CC1CC1 | 2.9 | 4000 | 1.8 | 85 | IC50 [9]: 1.4 nM; Tmax [10]: 1.67 h; Cmax [11]: 545 ng/mL; half-life [12]: 148 min; AUC(0-t) at 8 h [13]: 2160 ng·h/mL; Ratio IC50 [14]: 1400; solubility [15]: 59 µg/mL (≈ 148 µM); remaining at 0.25 h [16]: 92%; remaining at 0.25 h [17]: 86%; Activity [18]: Active; Activity [19]: Active
16 | Cc1c(C(C)(C)C)s/c(=N\C(=O)c2cccc(C(F)(F)F)c2)n1CC1CC1 |  |  |  |  | Ratio IC50 [14]: 270; solubility [15]: < 0.1 µg/mL
17 | Cn1c(C(C)(C)C)c/c(=N\C(=O)c2cccc(C(F)(F)F)c2F)n1CC1CCCC1 |  | 810 | 0.79 | 67 | 
18 | CC(C)(C)c1c/c(=N\C(=O)c2cccc(C(F)(F)F)c2)n(CC2CC2)s1 | 9.5 |  |  |  | 
